Data published in ChEMBL document CHEMBL3297654, “Synthesis, antimicrobial and cytotoxic activities, and structure-activity relationships of gypsogenin derivatives against human cancer cells” (Eur J Med Chem, 2014).
≈ marks a conversion by molar mass, not a printed value. Calls of active or inactive are those of the source. No cut-off for these calls is given here.

Experiments:
[1] = system: Proteus vulgaris; assay: Antimicrobial activity against Proteus vulgaris ATCC 33420 assessed as zone of inhibition at 30 uL for 24 hrs at 37 degC by disk diffusion test; type: functional, organism-based
Method in brief: (§1)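 Compound (30 µL of a fresh 1000 µg/mL DMSO stock) goes into a 6 mm well cut in Mueller Hinton agar inoculated with 0.1 mL broth culture adjusted to 0.5 McFarland (about 1×10^8 cells/mL). Plates are incubated 24 h at 37 °C, then zone of inhibition diameter is measured in mm.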

[2] = system: Enterococcus faecalis; assay: Antimicrobial activity against Enterococcus faecalis ATCC 29212 assessed as zone of inhibition at 30 uL for 24 hrs at 37 degC by disk diffusion test; type: functional, organism-based; method in brief: as §1
[3] = system: Klebsiella pneumoniae; assay: Antimicrobial activity against Klebsiella pneumoniae ATCC 13882 assessed as zone of inhibition at 30 uL for 24 hrs at 37 degC by disk diffusion test; type: functional, organism-based; method in brief: as §1
[4] = system: SAOS-2; assay: Induction of apoptosis in human Saos2 cells at 20 uM after 48 hrs by Hoechst 33258/propidium iodide staining based phase contrast microscopic analysis; type: functional
Method in brief: (§2)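 Cells in 48-well plates treated with 0.5, 10, 20 or 40 µM for 24 and 48 h. Values are read at 48 h, 20 µM for test agents and 0.5 µM for controls. Staining is Hoechst 33258/propidium iodide double staining with fluorescence microscopy. Blue nuclei are viable or early-to-mid apoptotic, and pink nuclei are late apoptotic or necrotic. Apoptosis and necrosis are scored from chromatin condensation as % of cells. Cells are grown at 37 °C in 5% CO2 in RPMI, DMEM or McCoy's 5A with 10–15% heat-inactivated FCS.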

[5] = system: HL-60; assay: Antiproliferative activity against human HL60 cells after 24 and 72 hrs by MTT assay; type: functional, cell-based
Method in brief: (§3)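 ATCC human cell lines are kept in RPMI, DMEM or McCoy's 5A with 10–15% heat-inactivated FCS at 37 °C and 5% CO2. They are seeded at 1×10^4–1×10^5 cells/mL in 48-well plates and exposed to 0.5, 10, 20 or 40 µM. Viability is read by MTT (590 nm) at 24 and 72 h. Growth is expressed relative to untreated cells and IC50 is fitted, in triplicate.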

[6] = system: Caco-2; assay: Antiproliferative activity against human Caco2 cells after 24 and 72 hrs by MTT assay; type: functional, cell-based; method in brief: as §3
[7] = system: Salmonella typhimurium; assay: Antimicrobial activity against Salmonella typhimurium ATCC 14028 assessed as zone of inhibition at 30 uL for 24 hrs at 37 degC by disk diffusion test; type: functional, organism-based; details: Salmonella enterica subsp. enterica serovar Typhimurium; method in brief: as §1
[8] = system: HT-29; assay: Antiproliferative activity against human HT-29 cells after 24 and 72 hrs by MTT assay; type: functional, cell-based; method in brief: as §3
[9] = system: Bacillus thuringiensis; assay: Antimicrobial activity against Bacillus thuringiensis for 24 hrs by microdillution method; type: functional
Method in brief: (§4)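 Broth microdilution. Compound is dissolved in DMSO (2 mg/mL) and diluted in Mueller Hinton broth as two-fold serial dilutions from 256 to 0.125 µg/mL. Bacteria are pre-grown in nutrient broth at 30 °C, and the final inoculum is about 10^6 cfu/mL. Tests are incubated 37 °C for 24 h. MIC is the lowest concentration giving complete inhibition. Streptomycin is the positive control.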

[10] = system: Candida albicans; assay: Antimicrobial activity against Candida albicans ATCC 10231 assessed as zone of inhibition at 30 uL for 24 hrs at 30 degC by disk diffusion test; type: functional, organism-based
Method in brief: (§5)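 Agar well diffusion on Mueller Hinton agar seeded with 0.1 mL broth culture (18–24 h), adjusted to 0.5 McFarland (about 1×10^8 bacteria or 1×10^6 yeast cells/mL). A 6 mm well is filled with 30 µL of compound from a fresh 1000 µg/mL DMSO stock. Plates are held at 30 °C for 24 h and inhibition zone diameter is read in mm.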

[11] = system: Candida tropicalis; assay: Antimicrobial activity against Candida tropicalis assessed as zone of inhibition at 30 uL for 24 hrs at 30 degC by disk diffusion test; type: functional, organism-based; method in brief: as §5
[12] = system: HL-60; assay: Induction of apoptosis in human HL60 cells at 20 uM after 48 hrs by Hoechst 33258/propidium iodide staining based phase contrast microscopic analysis; type: functional; method in brief: as §2
[13] = system: Bacillus subtilis; assay: Antimicrobial activity against Bacillus subtilis ATCC 6633 assessed as zone of inhibition at 30 uL for 24 hrs at 30 degC by disk diffusion test; type: functional; method in brief: as §5
[14] = system: Escherichia coli; assay: Antimicrobial activity against Escherichia coli ATCC 25922 assessed as zone of inhibition at 30 uL for 24 hrs at 37 degC by disk diffusion test; type: functional, organism-based; method in brief: as §1
[15] = system: HeLa; assay: Antiproliferative activity against human HeLa cells after 24 and 72 hrs by MTT assay; type: functional, cell-based; method in brief: as §3
[16] = system: MCF7; assay: Induction of apoptosis in human MCF7 cells at 20 uM after 48 hrs by Hoechst 33258/propidium iodide staining based phase contrast microscopic analysis; type: functional; method in brief: as §2
[17] = system: Bacillus cereus; assay: Antimicrobial activity against Bacillus cereus ATCC 11778 assessed as zone of inhibition at 30 uL for 24 hrs at 30 degC by disk diffusion test; type: functional; method in brief: as §5
[18] = system: MCF7; assay: Antiproliferative activity against human MCF7 cells after 24 and 72 hrs by MTT assay; type: functional, cell-based; method in brief: as §3
[19] = system: Bacillus thuringiensis; assay: Antimicrobial activity against Bacillus thuringiensis assessed as zone of inhibition at 30 uL for 24 hrs at 30 degC by disk diffusion test; type: functional; method in brief: as §5
[20] = system: Caco-2; assay: Induction of necrosis in human Caco2 cells at 20 uM after 48 hrs by Hoechst 33258/propidium iodide staining based phase contrast microscopic analysis; type: functional; method in brief: as §2
[21] = system: Staphylococcus aureus; assay: Antimicrobial activity against Staphylococcus aureus ATCC 25923 assessed as zone of inhibition at 30 uL for 24 hrs at 37 degC by disk diffusion test; type: functional, organism-based; method in brief: as §1
[22] = system: Micrococcus luteus; assay: Antimicrobial activity against Micrococcus luteus ATCC 9341 assessed as zone of inhibition at 30 uL for 24 hrs at 30 degC by disk diffusion test; type: functional, organism-based; method in brief: as §5
[23] = system: HL-60; assay: Induction of necrosis in human HL60 cells at 20 uM after 48 hrs by Hoechst 33258/propidium iodide staining based phase contrast microscopic analysis; type: functional; method in brief: as §2
[24] = system: HT-29; assay: Induction of apoptosis in human HT-29 cells at 20 uM after 48 hrs by Hoechst 33258/propidium iodide staining based phase contrast microscopic analysis; type: functional; method in brief: as §2
[25] = system: Staphylococcus epidermidis; assay: Antimicrobial activity against Staphylococcus epidermidis ATCC 12228 assessed as zone of inhibition at 30 uL for 24 hrs at 37 degC by disk diffusion test; type: functional, organism-based; method in brief: as §1
[26] = system: HeLa; assay: Induction of apoptosis in human HeLa cells at 20 uM after 48 hrs by Hoechst 33258/propidium iodide staining based phase contrast microscopic analysis; type: functional; method in brief: as §2
[27] = system: HeLa; assay: Induction of necrosis in human HeLa cells at 20 uM after 48 hrs by Hoechst 33258/propidium iodide staining based phase contrast microscopic analysis; type: functional; method in brief: as §2
[28] = system: Nakaseomyces glabratus; assay: Antimicrobial activity against Candida glabrata assessed as zone of inhibition at 30 uL for 24 hrs at 30 degC by disk diffusion test; type: functional, organism-based; method in brief: as §5
[29] = system: Cyberlindnera jadinii; assay: Antimicrobial activity against Candida utilis ATCC 9950 assessed as zone of inhibition at 30 uL for 24 hrs at 30 degC by disk diffusion test; type: functional, organism-based; method in brief: as §5
[30] = system: MCF7; assay: Induction of necrosis in human MCF7 cells at 20 uM after 48 hrs by Hoechst 33258/propidium iodide staining based phase contrast microscopic analysis; type: functional; method in brief: as §2
[31] = system: Bacillus cereus; assay: Antimicrobial activity against Bacillus cereus ATCC 11778 for 24 hrs by microdillution method; type: functional; details: ATCC 11778, 24 h; method in brief: as §4
[32] = system: Saccharomyces cerevisiae; assay: Antimicrobial activity against Saccharomyces cerevisiae ATCC 9763 assessed as zone of inhibition at 30 uL for 24 hrs at 30 degC by disk diffusion test; type: functional, organism-based; method in brief: as §5
[33] = system: Bacillus subtilis; assay: Antimicrobial activity against Bacillus subtilis ATCC 6633 for 24 hrs by microdillution method; type: functional; details: ATCC 6633, 24 h; method in brief: as §4
[34] = Antiproliferative activity against human Saos2 cells after 24 and 72 hrs by MTT assay; type: functional, cell-based; details: SAOS-2; method in brief: as §3
[35] = system: Pseudomonas aeruginosa; assay: Antimicrobial activity against Pseudomonas aeruginosa ATCC 35032 assessed as zone of inhibition at 30 uL for 24 hrs at 37 degC by disk diffusion test; type: functional, organism-based; method in brief: as §1
[36] = system: HT-29; assay: Induction of necrosis in human HT-29 cells at 20 uM after 48 hrs by Hoechst 33258/propidium iodide staining based phase contrast microscopic analysis; type: functional; method in brief: as §2
[37] = system: Caco-2; assay: Induction of apoptosis in human Caco2 cells at 20 uM after 48 hrs by Hoechst 33258/propidium iodide staining based phase contrast microscopic analysis; type: functional; method in brief: as §2
[38] = system: SAOS-2; assay: Induction of necrosis in human Saos2 cells at 20 uM after 48 hrs by Hoechst 33258/propidium iodide staining based […] microscopic analysis; type: functional; method in brief: as §2

IC50 [5]: 10.4 µM | IC50 [6]: 16.7 µM | IC50 [8]: 11.9 µM | MIC [9]: 32 µg/mL (≈ 68 µM) | IC50 [15]: 22.5 µM | IC50 [18]: 9.02 µM | MIC [31]: 32 µg/mL (≈ 68 µM) | MIC [33]: 32 µg/mL (≈ 68 µM)
SMILES: CC1(C)CC[C@]2(C(=O)O)CC[C@]3(C)C(=CC[C@@H]4[C@@]5(C)CC[C@H](O)[C@@](C)(C=O)[C@@H]5CC[C@]43C)[C@@H]2C1
diameter of the inhibition zone (DIZ) [1]: inactive | diameter of the inhibition zone (DIZ) [2]: inactive | diameter of the inhibition zone (DIZ) [3]: inactive | Activity [4]: 36% | diameter of the inhibition zone (DIZ) [7]: inactive | diameter of the inhibition zone (DIZ) [10]: inactive | diameter of the inhibition zone (DIZ) [11]: inactive | Activity [12]: 33% | diameter of the inhibition zone (DIZ) [13]: 13 mm | diameter of the inhibition zone (DIZ) [14]: inactive | Activity [16]: 30% | diameter of the inhibition zone (DIZ) [17]: 13 mm | diameter of the inhibition zone (DIZ) [19]: 13 mm | Activity [20]: 0% | diameter of the inhibition zone (DIZ) [21]: inactive | diameter of the inhibition zone (DIZ) [22]: inactive | Activity [23]: 4% | Activity [24]: 21% | diameter of the inhibition zone (DIZ) [25]: inactive | Activity [26]: 29% | Activity [27]: 0% | diameter of the inhibition zone (DIZ) [28]: inactive | diameter of the inhibition zone (DIZ) [29]: inactive | Activity [30]: 4% | diameter of the inhibition zone (DIZ) [32]: inactive | IC50 [34]: 7.85 µM | diameter of the inhibition zone (DIZ) [35]: inactive | Activity [36]: 2% | Activity [37]: 20% | Activity [38]: 2%
